This is an account of results in ChEMBL document CHEMBL1153905, “Functionalized 3-benzylidene-indolin-2-ones: inducers of NAD(P)H-quinone oxidoreductase 1 (NQO1) with antiproliferative activity” (Bioorg Med Chem, 2009).

For orientation: fold induction means the ratio of treated to control signal. The IC50 is the midpoint of a concentration-inhibition curve. Read a low IC50 as higher potency.

Data set [1] addresses NAD(P)H dehydrogenase [quinone] 1 (Mus musculus) (UniProt Q64669). The data set can be described thus: Induction of NQO1 activity in mouse Hepa-1c1c7 cells assessed as induction ratio at 10 uM after 48 hrs by MTT assay relative to control. In kind it is cell-based. The method in brief: (§1)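 Hepa1c1c7 cells, 10,000 per well, 24 h, were then treated 48 h (DMSO ≤0.5%). Digitonin/EDTA lysates were assayed for menadione-dependent MTT-formazan formation using a G6P/G6PDH NADPH-generating mix with FAD at pH 7.4. The reaction ran 5 min, was stopped with dicoumarol, and read at A590. Degree of induction = (A test − blank)/(A control − blank). Ratios were read off the induction–concentration plot at the EROD test concentration.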
(Tetrazolium dyes change colour on reduction, which living cells bring about.)

The target in data set [2] is T1, CYP1A1 (Mus musculus, UniProt P00184).
T1 sequence (P00184 whole entry): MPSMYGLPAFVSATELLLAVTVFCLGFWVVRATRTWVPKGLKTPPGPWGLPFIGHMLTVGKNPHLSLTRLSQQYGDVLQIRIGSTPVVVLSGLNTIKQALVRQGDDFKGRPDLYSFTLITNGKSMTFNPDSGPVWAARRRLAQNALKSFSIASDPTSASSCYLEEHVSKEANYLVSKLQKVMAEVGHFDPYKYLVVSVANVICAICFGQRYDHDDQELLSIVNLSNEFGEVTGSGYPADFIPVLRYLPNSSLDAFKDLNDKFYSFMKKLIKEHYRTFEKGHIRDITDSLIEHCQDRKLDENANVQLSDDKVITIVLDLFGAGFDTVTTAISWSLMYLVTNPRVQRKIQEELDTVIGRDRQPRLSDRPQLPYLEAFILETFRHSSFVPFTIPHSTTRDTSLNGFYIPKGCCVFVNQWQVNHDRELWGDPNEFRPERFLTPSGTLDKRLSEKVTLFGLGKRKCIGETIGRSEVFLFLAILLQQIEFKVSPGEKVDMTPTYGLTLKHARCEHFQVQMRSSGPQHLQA
In words: Induction of CYP1A1 activity in mouse Hepa-1c1c7 cells assessed as induction ratio at 10 uM after 48 hrs by EROD assay relative to control. It is filed as ADME, cell-based. In outline: (§2)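 About 10,000 Hepa1c1c7 cells/well cultured 24 h, then compound (0.5% DMSO final) for 48 h, at roughly 4 × the concentration doubling NQO1 activity. After PBS wash, cells given 5 µM 7-ethoxyresorufin plus 2 mM salicylamide, 37 °C, 40 min; resorufin fluorescence ex 530/em 590 nm, corrected for compound fluorescence. Ratio = (treated − blank)/(DMSO control − blank); mean ± SD, n = 3.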

The nature of data set [3]: Cytotoxicity against mouse Hepa-1c1c7 cells after 48 hrs by MTT assay. In kind it is cell-based. The conditions noted are these: hepa-1c1c7, 48 h. In outline: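 Murine hepatoma cells in α-MEM with 10% heat- and charcoal-treated fetal calf serum, passages 6–17; MTT read-out as for the cancer lines but with 48 h compound exposure. Highest concentration tested 25 µM. IC50 from survival-versus-concentration curve; mean and SD, n = 3.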

Data set [4] concerns the target T1, CYP1A1. In words: Induction of CYP1A1 activity in mouse Hepa-1c1c7 cells assessed as induction ratio at 1 uM after 48 hrs by EROD assay relative to control. It is filed as ADME, cell-based. The method in brief:
as §2

The target of data set [5] is NAD(P)H dehydrogenase [quinone] 1 (Mus musculus) (UniProt Q64669). The data set can be described thus: Induction of NQO1 activity in mouse Hepa-1c1c7 cells assessed as induction ratio at 1 uM after 48 hrs by MTT assay relative to control. It is filed as cell-based. The method in brief: as §1
Sequence of NAD(P)H dehydrogenase [quinone] 1 (Mus musculus) (Q64669 whole entry): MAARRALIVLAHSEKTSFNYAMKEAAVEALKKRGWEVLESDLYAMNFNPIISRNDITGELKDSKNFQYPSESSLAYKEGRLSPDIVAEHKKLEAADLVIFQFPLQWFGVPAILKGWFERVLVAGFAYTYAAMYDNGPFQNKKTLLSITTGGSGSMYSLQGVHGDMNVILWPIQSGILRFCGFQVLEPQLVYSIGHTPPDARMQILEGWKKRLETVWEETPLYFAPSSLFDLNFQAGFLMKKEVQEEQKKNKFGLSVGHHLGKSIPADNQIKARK
Data set [6] shares this target. In words: Induction of NQO1 activity in mouse Hepa-1c1c7 cells assessed as drug level required to double basal enzyme activity after 48 hrs by MTT assay. It is filed as cell-based. In outline: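 Hepa1c1c7 cells were grown in α-MEM with charcoal-treated FCS, 10,000 per well, 24 h. Compound was given 48 h (DMSO ≤0.5%) over a 10–100-fold range below cytotoxic levels, up to 25 µM. Cells were lysed with digitonin/EDTA. NQO1 was assayed by menadione-driven MTT reduction (G6P/G6PDH/NADP, FAD, Tris pH 7.4), quenched with dicoumarol, A590. CD is the concentration doubling basal activity, taken from the induction–concentration plot; mean ± SD, n = 3.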

Data set [7] deals with HCT-116. The data set can be described thus: Cell cycle arrest in human HCT116 cells released from G2 block assessed as accumulation at sub G1 phase at 15 uM after 24 hrs by flow cytometry. It is filed as functional. (Flow cytometry measures light scatter and fluorescence of single cells or particles in a stream.)
For data set [8], the system named is HCT-116. The data set can be described thus: Cell cycle arrest in human HCT116 cells released from G2 block assessed as accumulation at G1 phase at 15 uM after 24 hrs by flow cytometry. It is filed as functional.
For data set [9], the system named is HCT-116. The data set can be described thus: Cell cycle arrest in human HCT116 cells released from G2 block assessed as accumulation at S phase at 15 uM after 24 hrs by flow cytometry. In kind it is functional.
The test system of data set [10] is MCF7. In words: Antiproliferative activity against human MCF7 cells after 72 hrs by MTT assay. It is filed as functional, cell-based. Particulars: MCF7, 72 h. In outline: (§3)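 Cells seeded at 10,000 (MCF7), 4000 (HCT116) or 5000 (CCL186) per well and grown 24 h; MCF7 and CCL186 in EMEM with pyruvate, glutamine, 10% FBS; HCT116 in McCoy's 5A with 10% FBS. Compounds from DMSO stocks (≤1% DMSO final), 72 h exposure; MTT 0.5 mg/ml for 3 h, formazan in DMSO read at 590 nm. IC50 from sigmoidal survival curve, three separate occasions.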

Data set [11] has as its system HCT-116. In words: Cell cycle arrest in human HCT116 cells released from G1 block assessed as accumulation at G1 phase at 15 uM after 24 hrs by flow cytometry. It is filed as functional.
Data set [12] concerns MCF7. The data set can be described thus: Selectivity ratio of IC50 for human CCL186 cells to IC50 for human MCF7 cells. In outline: (§4)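 MTT assay. MCF7 and CCL186 cells were grown in EMEM/10% FBS, HCT116 in McCoy's 5A/10% FBS. Seeding was 10,000 (MCF7), 4000 (HCT116) and 5000 (CCL186) cells per well, 24 h. Compound exposure was 72 h, DMSO ≤1% final. MTT 0.5 mg/ml for 3 h, formazan dissolved in DMSO, A590. IC50 came from sigmoidal survival curves, with 3 separate occasions per concentration. Ratio = IC50 CCL186 / IC50 of the cancer line.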

Data set [13] concerns the target NAD(P)H dehydrogenase [quinone] 1 (Mus musculus) (UniProt Q64669). The data set can be described thus: Induction of NQO1 activity in mouse Hepa-1c1c7 cells assessed as induction ratio at 0.05 uM after 48 hrs by MTT assay relative to control. In kind it is cell-based. The method in brief:
as §1

In data set [14] the test system is HCT-116. In words: Cell cycle arrest in human HCT116 cells released from G1 block assessed as accumulation at S phase at 15 uM after 24 hrs by flow cytometry. It is filed as functional.
Data set [15] has as its system HCT-116. In words: Cell cycle arrest in human HCT116 cells released from G1 block assessed as accumulation at G2/M phase at 15 uM after 24 hrs by flow cytometry. In kind it is functional.
The target in data set [16] is T1, CYP1A1. The data set can be described thus: Induction of CYP1A1 activity in mouse Hepa-1c1c7 cells assessed as induction ratio at 0.05 uM after 48 hrs by EROD assay relative to control. It is filed as ADME, cell-based. The method in brief: as §2
Data set [17] relates to HCT-116. In words: Antiproliferative activity against human HCT116 cells after 72 hrs by MTT assay. It is filed as functional, cell-based. Particulars: HCT-116, 72 h. The method in brief: as §3
In data set [18] the test system is HCT-116. The data set can be described thus: Cell cycle arrest in human HCT116 cells released from G1 block assessed as accumulation at sub G1 phase at 15 uM after 24 hrs by flow cytometry. It is filed as functional.
Data set [19] deals with HCT-116. The data set can be described thus: Cell cycle arrest in human HCT116 cells released from G2 block assessed as accumulation at G2/M phase at 15 uM after 24 hrs by flow cytometry. In kind it is functional.
Data set [20] is described as follows: Antiproliferative activity against human CCL186 cells after 72 hrs by MTT assay. In kind it is cell-based. The conditions noted are these: CCL186, 72 h. In outline:
as §3

Data set [21] can be described thus: Selectivity ratio of IC50 for human CCL186 cells to IC50 for human HCT116 cells. In kind it is ADME, cell-based, HCT-116. Particulars: CCL186 cells and HCT116 cells, read-out: Ratio IC50. In outline: as §4

Turning to `O=C1Nc2ccccc2/C1=C\c1ccccn1`, the Ratio in data set [1] was 3.92. Moreover, on CYP1A1 [2], the fold induction at 48 h, 10 µM was determined as 1.08. The compound further displayed a half-maximal inhibitory concentration (IC50) in [3] of 19.9 µM.
On the same counts, the results for `O=C1Nc2ccccc2/C1=C\c1ccc(Cl)cc1Cl` are 4.24, 1.21 and 10.6 µM.
For `C[S+]([O-])CCCCN=C=S` (stereo not given) [SULFORAPHANE], the fold induction at 48 h, 1 µM at CYP1A1 [4] came to 0.92. In addition, in data set [5], the Ratio turned out to be 3.89. In addition, the CD in data set [6] stood at 0.26 µM.
On to `O=C1Nc2cc(F)ccc2/C1=C\c1cccc(C(F)(F)F)c1`, for which the Activity worked out at 2.49% in the data set on HCT-116 [7]; 64.15% in the data set on HCT-116 [8]; 8.82% in the data set with HCT-116 [9]; 64.93% with HCT-116 [11]; 8.04% in the data set on HCT-116 [14]; 14.58% in the data set on HCT-116 [15]. In addition, the Activity is 12.68% with HCT-116 [18] and 25% in the data set on HCT-116 [19]. The IC50 with MCF7 [10] worked out at 8.9 µM; in [3] it was 2.2 µM; in the data set on HCT-116 [17], 8.4 µM; in data set [20], 7.5 µM. Besides, in the data set on MCF7 [12], the “Ratio IC50” value was 0.9. Besides, in [13], the Ratio turned out to be 3.31. Also, the fold induction at 48 h, 0.05 µM at CYP1A1 [16] was 1.23. For the same compound, the selectivity ratio in data set [21] is 0.8.
